Source: ChEMBL document CHEMBL2331484, “Synthesis and biological evaluation of scopoletin derivatives” (Bioorg Med Chem, 2013)

What follows are molecules tested on HUVEC (assay: Antiproliferative activity against HUVEC assessed as growth inhibition rate at 10 uM after 24 hrs by MTT assay). Conditions: Homo sapiens, read-out: GI.
Assay type: functional
In short: (§1)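 HUVECs (passages 3–5, primary cord isolates) seeded at 1 × 10⁴ cells/well. Medium replaced with M199 containing 1% FBS plus compound. Viability read by MTT after 24 h. Percent inhibition was calculated from A570 minus A630 of treated versus control wells, and IC50 determined. Triplicate experiments, means ± SEM.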

First: COc1cc2ccc(=O)oc2cc1OCCN1CCCC1
Second: COc1cc2ccc(=O)oc2cc1OCCN1CCCCC1
The inhibition of growth at 10 µM of the first is higher: 1.9% for the first, 0.1% for the second.

Going from `COc1cc2ccc(=O)oc2cc1OCCN1CCOCC1` to `COc1cc2ccc(=O)oc2cc1OCCBr`, the inhibition of growth at 10 µM rises from 0% to 4.9%.

`COc1cc2ccc(=O)oc2cc1OCC(O)CNC(C)C` (stereo unspecified) and `COc1cc2ccc(=O)oc2cc1OCCNC(C)C` are the same in inhibition of growth at 10 µM: 0.1% for the first, 0.1% for the second.

Compared with `CCN(CC)CCOc1cc2oc(=O)ccc2cc1OC`, `CCN(CC)CC(O)COc1cc2oc(=O)ccc2cc1OC` (stereo unspecified) is higher in inhibition of growth at 10 µM: 0.1% for the first, 0.5% for the second.

First: COc1cc2ccc(=O)oc2cc1OCC(O)CN1CCCC1 (stereo unspecified)
Second: COc1cc2ccc(=O)oc2cc1OCCCl
The inhibition of growth at 10 µM of the first is higher: 0.5% for the first, 0.3% for the second.

First: COc1cc2ccc(=O)oc2cc1OCC(=O)c1ccc([N+](=O)[O-])cc1
Second: COc1cc2ccc(=O)oc2cc1OCC(=O)c1ccc(F)cc1
The inhibition of growth at 10 µM of the first is higher: 4.1% for the first, 3.6% for the second.

Work on `COc1cc2ccc(=O)oc2cc1OCCCCl` yielded an inhibition of growth at 10 µM of 0.1%.

These molecules were tested on HUVEC (assay: Antiproliferative activity against HUVEC assessed as growth inhibition rate at 100 uM after 24 hrs by MTT assay). Conditions: Homo sapiens, read-out: GI.
Assay type: functional
In short: as §1

First: COc1cc2ccc(=O)oc2cc1OCCN1CCCC1
Second: COc1cc2ccc(=O)oc2cc1OCCN1CCCCC1
The inhibition of growth at 100 µM of the first is higher: 7.9% for the first, 6.1% for the second.

First: COc1cc2ccc(=O)oc2cc1OCCN1CCOCC1
Second: COc1cc2ccc(=O)oc2cc1OCCBr
The inhibition of growth at 100 µM of the first is lower: 1.9% for the first, 5.6% for the second.

Compared with `COc1cc2ccc(=O)oc2cc1OCC(O)CNC(C)C` (stereo unspecified), `COc1cc2ccc(=O)oc2cc1OCCNC(C)C` is lower in inhibition of growth at 100 µM: 6.3% for the first, 0.1% for the second.

Compared with `CCN(CC)CCOc1cc2oc(=O)ccc2cc1OC`, `CCN(CC)CC(O)COc1cc2oc(=O)ccc2cc1OC` (stereo unspecified) is lower in inhibition of growth at 100 µM: 3.1% for the first, 0.3% for the second.

Compared with `COc1cc2ccc(=O)oc2cc1OCC(O)CN1CCCC1` (stereo unspecified), `COc1cc2ccc(=O)oc2cc1OCCCl` is higher in inhibition of growth at 100 µM: 0.3% for the first, 3.3% for the second.

First: COc1cc2ccc(=O)oc2cc1OCC(=O)c1ccc([N+](=O)[O-])cc1
Second: COc1cc2ccc(=O)oc2cc1OCC(=O)c1ccc(F)cc1
The inhibition of growth at 100 µM of the first is higher: 27.2% for the first, 16.6% for the second.

Molecule `COc1cc2ccc(=O)oc2cc1OCCCCl` has an inhibition of growth at 100 µM of 9.4%.
